The target of test [1] is T1, P-selectin (Homo sapiens, UniProt P16109).
T1 sequence (P16109 whole entry): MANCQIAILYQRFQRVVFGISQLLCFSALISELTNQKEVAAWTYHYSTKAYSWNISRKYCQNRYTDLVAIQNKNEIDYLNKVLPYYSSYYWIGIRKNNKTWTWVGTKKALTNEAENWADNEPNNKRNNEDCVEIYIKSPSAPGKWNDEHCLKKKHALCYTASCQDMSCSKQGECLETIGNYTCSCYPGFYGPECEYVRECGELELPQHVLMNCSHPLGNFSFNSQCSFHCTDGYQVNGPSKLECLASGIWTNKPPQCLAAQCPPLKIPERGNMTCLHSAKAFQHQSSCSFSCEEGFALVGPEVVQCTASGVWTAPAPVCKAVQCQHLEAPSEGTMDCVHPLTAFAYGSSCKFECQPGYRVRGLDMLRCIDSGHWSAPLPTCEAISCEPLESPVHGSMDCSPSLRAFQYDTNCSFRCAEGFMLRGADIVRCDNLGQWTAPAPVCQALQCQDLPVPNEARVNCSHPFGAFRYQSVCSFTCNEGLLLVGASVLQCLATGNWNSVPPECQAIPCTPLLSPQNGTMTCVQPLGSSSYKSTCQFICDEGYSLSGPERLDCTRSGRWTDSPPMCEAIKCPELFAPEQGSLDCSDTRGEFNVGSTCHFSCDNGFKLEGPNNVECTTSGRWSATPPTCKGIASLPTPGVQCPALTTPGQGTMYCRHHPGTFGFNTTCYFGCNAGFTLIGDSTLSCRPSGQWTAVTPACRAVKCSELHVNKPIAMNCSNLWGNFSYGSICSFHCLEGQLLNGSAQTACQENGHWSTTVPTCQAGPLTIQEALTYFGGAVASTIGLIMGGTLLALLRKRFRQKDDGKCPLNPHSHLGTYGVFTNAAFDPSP
As to the kind of experiment: Antagonist activity at P-selectin (unknown origin) by surface plasmon resonance-based dynamic assay. Background: SPR reads the build-up and loss of mass on a sensor chip optically.

Test [2] deals with T2, E-selectin (Homo sapiens, UniProt P16581).
T2 sequence (P16581 whole entry): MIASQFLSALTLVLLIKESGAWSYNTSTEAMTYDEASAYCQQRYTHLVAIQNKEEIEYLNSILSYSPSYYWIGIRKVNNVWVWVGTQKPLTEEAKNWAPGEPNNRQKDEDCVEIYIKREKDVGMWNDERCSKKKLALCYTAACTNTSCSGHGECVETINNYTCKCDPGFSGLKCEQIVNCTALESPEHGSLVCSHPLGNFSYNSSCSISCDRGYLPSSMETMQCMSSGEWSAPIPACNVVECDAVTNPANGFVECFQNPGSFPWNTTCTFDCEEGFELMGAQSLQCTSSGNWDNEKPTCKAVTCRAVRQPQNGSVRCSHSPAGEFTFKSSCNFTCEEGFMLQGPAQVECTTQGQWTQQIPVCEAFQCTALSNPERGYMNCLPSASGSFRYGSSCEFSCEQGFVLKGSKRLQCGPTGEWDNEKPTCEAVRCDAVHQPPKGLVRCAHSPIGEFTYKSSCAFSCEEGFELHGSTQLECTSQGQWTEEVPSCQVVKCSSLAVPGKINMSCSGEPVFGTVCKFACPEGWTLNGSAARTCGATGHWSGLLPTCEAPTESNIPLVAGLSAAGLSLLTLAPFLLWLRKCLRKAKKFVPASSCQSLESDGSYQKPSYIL
In words: Antagonist activity at E-selectin (unknown origin) assessed as adhesion to [3H]thymidine-labelled human HL60 cells by static assay. The format is cell-based, HL-60. In short, it runs like this: (§1)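 HL-60 cells labelled with [3H]thymidine in the culture medium. Wells precoated with goat anti-human IgG, then E- or P-selectin IgG (per line) captured. Labelled cells incubated on the immobilized selectin with test compound over a dose range. Non-adherent cells washed off, bound radioactivity counted, and IC50 derived from the dose-dependent loss of adherent cells.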

Test [3] has as its target T1, P-selectin. In words: Antagonist activity at P-selectin (unknown origin) assessed as adhesion to [3H]thymidine-labelled human HL60 cells by static assay. Format: cell-based, HL-60. In short, it runs like this: as §1
The subject of test [4] is Mus musculus. In words: Inhibition of TNFalpha-induced decrease in leukocyte rolling flux in mouse cremaster at 100 mg/kg, iv. Format: functional, organism-based. Also on record: dose 100 mg/kg. The essentials: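 Intravital microscopy of mouse cremaster. Mice receive rmTNFα in 150 μL saline. Compound in saline, or saline alone, is given intrajugularly at 100 mg/kg. Leukocyte rolling is read before and 10 min after injection. Means of 5 readings per venule, 10 venules per mouse, 5–6 mice per condition (±SEM).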

The text below walks through data of ChEMBL document CHEMBL3352221, “Acyclic tethers mimicking subunits of polysaccharide ligands: selectin antagonists” (ACS Med Chem Lett, 2014).

Active and inactive are the calls of the source. No cut-off for these calls is given here.

A word on the IC50: it is the concentration at which inhibition is half-maximal.

As for `COC(=O)[C@H](O[C@@H]1O[C@@H](C)[C@@H](O)[C@@H](O)[C@@H]1O)[C@@H](O[C@@H]1O[C@H](CO)[C@H](OC(=O)c2ccccc2)[C@H](O[C@H](Cc2ccccc2)C(=O)O)[C@H]1OC(=O)c1ccccc1)C(=O)OC(C)C`, in test [1], the concentration for half-maximal inhibition (IC50) turned out to be 21 µM. Still for that read-out and setting: for `CC(C)OC(=O)[C@H](O[C@@H]1O[C@@H](C)[C@@H](O)[C@@H](O)[C@@H]1O)[C@@H](O[C@@H]1O[C@H](CO)[C@H](OC(=O)c2ccccc2)[C@H](O[C@H](Cc2ccccc2)C(=O)O)[C@H]1O)C(=O)OC(C)C` the value was 19 µM.

As for `CC(C)OC(=O)[C@H](O[C@@H]1O[C@@H](C)[C@@H](O)[C@@H](O)[C@@H]1O)[C@@H](O[C@@H]1O[C@H](CO)[C@H](O)[C@H](O[C@H](Cc2ccccc2)C(=O)O)[C@H]1OC(=O)c1ccccc1)C(=O)OC(C)C`, the half-inhibitory concentration (IC50) in test [2] amounted to 220 µM; in test [3] it was 190 µM; in test [1], 34 µM. Consider `CC(=O)N[C@H]1[C@H]([C@H](O)[C@H](O)CO)O[C@@](O[C@H]2[C@@H](O)[C@@H](CO)O[C@@H](O[C@@H]([C@H](O[C@@H]3O[C@@H](C)[C@@H](O)[C@@H](O)[C@@H]3O)[C@H](C=O)NC(C)=O)[C@H](O)CO)[C@@H]2O)(C(=O)O)C[C@@H]1O`, for which, in test [4], the inhibition entry was “Active”. `COC(=O)[C@H](O[C@@H]1O[C@H](CO)[C@H](OC(=O)c2ccccc2)[C@H](O[C@H](Cc2ccccc2)C(=O)O)[C@H]1OC(=O)c1ccccc1)[C@@H](O[C@@H]1O[C@@H](C)[C@@H](O)[C@@H](O)[C@@H]1O)C(=O)OC(C)C`: the midpoint of inhibition in test [1], the IC50, lay at 16 µM.

`COC(=O)[C@H](O[C@@H]1O[C@@H](C)[C@@H](O)[C@@H](O)[C@@H]1O)[C@@H](O[C@@H]1O[C@H](CO)[C@H](O)[C@H](O[C@H](Cc2ccccc2)C(=O)O)[C@H]1OC(=O)c1ccccc1)C(=O)OC`: the half-inhibitory concentration (IC50) was 2080 µM in test [2], 1900 µM in test [3] and 520 µM in test [1].

`CC(C)OC(=O)[C@H](O[C@H]1O[C@@H](CO)[C@H](OC(=O)c2ccccc2)[C@@H](O[C@@H](Cc2ccccc2)C(=O)O)[C@H]1OC(=O)c1ccccc1)[C@@H](O[C@H]1O[C@@H](C)[C@@H](O)[C@@H](O)[C@@H]1O)C(=O)OCCc1cn(CCCCCOC(=O)[C@H](O[C@@H]2O[C@@H](C)[C@@H](O)[C@@H](O)[C@H]2O)[C@@H](O[C@@H]2O[C@H](CO)[C@H](OC(=O)c3ccccc3)[C@H](O[C@H](Cc3ccccc3)C(=O)O)[C@H]2OC(=O)c2ccccc2)C(=O)OC(C)C)nn1` had a half-inhibitory concentration (IC50) in test [1] of 8 µM. For the molecule `COC(=O)[C@H](O[C@@H]1O[C@@H](C)[C@@H](O)[C@@H](O)[C@@H]1O)[C@@H](O[C@@H]1O[C@H](CO)[C@H](OC(=O)c2ccccc2)[C@H](O[C@H](Cc2ccccc2)C(=O)O)[C@H]1OC(=O)c1ccccc1)C(=O)OC`, the IC50 is 140 µM in test [2], 110 µM in test [3] and 18 µM in test [1]. For `CC(C)OC(=O)[C@H](O[C@@H]1O[C@@H](C)[C@@H](O)[C@@H](O)[C@@H]1O)[C@@H](O[C@@H]1O[C@H](CO)[C@H](OC(=O)c2ccccc2)[C@H](O[C@H](Cc2ccccc2)C(=O)O)[C@H]1OC(=O)c1ccccc1)C(=O)OC(C)C`, the concentration for half-maximal inhibition (IC50) was 76 µM in test [2], 67 µM in test [3] and 8 µM in test [1].

In the case of `COC(=O)[C@H](O[C@@H]1O[C@@H](C)[C@@H](O)[C@@H](O)[C@@H]1O)[C@@H](O[C@@H]1O[C@H](CO)[C@H](O)[C@H](O[C@H](Cc2ccccc2)C(=O)O)[C@H]1O)C(=O)OC`, the figures for the half-inhibitory concentration (IC50) in test [2] and in test [3] were 5460 µM and 4840 µM, respectively.
